From ChEMBL document CHEMBL3864132, “Free fatty acid receptor 1 (GPR40) agonists containing spirocyclic periphery inspired by LY2881835” (Bioorg Med Chem, 2016)

Key:
[1] = molecular target: T1, Free fatty acid receptor 1 (Homo sapiens, UniProt O14842); assay: Agonist activity at human FFA1 receptor expressed in CHO cells assessed as induction of Ca2+ flux by fluo-8 dye based FLIPR assay; type: functional, cell-based
In short: (§1)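 CHO cells stably expressing human GPR40 seeded 24 h before assay, loaded 1 h with Fluo-8 calcium dye, read on FLIPR. Agonist response taken as maximum fluorescence change over baseline; concentration-response curves fitted for EC50. Efficacy expressed relative to GW9508 at 5 μM.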

[2] = molecular target: T1, Free fatty acid receptor 1; assay: Agonist activity at human FFA1 receptor expressed in CHO cells assessed as induction of Ca2+ flux by fluo-8 dye based FLIPR assay relative to GW9508; type: functional, cell-based; in short: as §1
[3] = Kinetic aqueous solubility of the compound in PBS buffer […] at pH 7.4 after 2 hrs by UV-Visible spectrophotometric analysis; type: physicochemical; conditions: read-out: Kinetic_solubility
In short: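 Equilibrated 2 h at 25°C with shaking, then filtered. Filtrates read by UV-Vis scan against 0–400 μM calibration curves in methanol/PBS.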

[4] = Half life in BALB/c mouse liver microsomes at 2 uM by HPLC-MS analysis; type: ADME
In short: (§2)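 Pooled liver microsomes from male BALB/c mice at 0.42 mg protein/ml in 100 mM potassium phosphate pH 7.4 with MgCl2, NADPH and a G6P/G6PDH regenerating system. Compound 2 μM (1.6% solvent), 37°C, five time points over 40 min, duplicates. Quenched in acetonitrile, analysed by HPLC-MS/MS. kel from ln(AUC) versus time; T1/2 = 0.693/kel; CLint scaled to incubation volume per mg microsomes.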

[5] = molecular target: T2, Free fatty acid receptor 3 (Homo sapiens, UniProt O14843); assay: Agonist activity at human FFA3 receptor expressed in CHO cells assessed as induction of Ca2+ flux by fluo-8 dye based FLIPR assay; type: functional, cell-based
T2 sequence (O14843 whole entry): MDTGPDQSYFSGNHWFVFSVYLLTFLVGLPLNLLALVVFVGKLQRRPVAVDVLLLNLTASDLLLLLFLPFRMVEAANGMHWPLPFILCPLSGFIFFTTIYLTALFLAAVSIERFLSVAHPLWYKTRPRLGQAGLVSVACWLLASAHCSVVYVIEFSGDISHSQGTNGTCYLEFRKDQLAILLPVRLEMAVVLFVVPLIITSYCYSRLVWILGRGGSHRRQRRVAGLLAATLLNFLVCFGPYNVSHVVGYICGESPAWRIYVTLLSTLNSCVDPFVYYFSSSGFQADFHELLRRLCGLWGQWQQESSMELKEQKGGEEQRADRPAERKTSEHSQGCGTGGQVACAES
In short: (§3)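 CHO lines stably expressing the respective receptor (GPR43, GPR41 or GPR120) used for specificity screening. Cells loaded 1 h with Fluo-8 calcium dye and read by FLIPR; maximum fluorescence change over baseline taken as agonist response.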

[6] = Protein binding in human plasma at 1 uM after 5 hrs by HPLC-MS/MS analysis; type: ADME, cell-free; conditions: read-out: PPB (converted)
In short: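 Equilibrium dialysis (12–14 kDa MWCO) of plasma spiked at 1 μM (1% solvent) against PBS pH 7.4, 5 h at 37°C with shaking, quadruplicates. Chambers matrix-matched, precipitated with acetonitrile and analysed by HPLC-MS/MS. Bound % = (1 − buffer/plasma peak area) × 100; recovery checked against undialyzed spiked plasma.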

[7] = Apparent permeability from apical to basolateral side in human Caco2 cells at 10 uM by HPLC-MS analysis; type: ADME, cell-based; conditions: Caco-2
In short: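 Apical-to-basolateral transport across Caco-2 monolayers, integrity checked by TEER in every well. Compound at 10 μM, acceptor concentrations by HPLC-MS. Papp = (VA/(area × time)) × ([drug]acc/[drug]initial,donor), insert area 0.31 cm², in 10^-6 cm/s. Mean of n = 2.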

[8] = molecular target: T3, Free fatty acid receptor 2 (Homo sapiens, UniProt O15552); assay: Agonist activity at human FFA2 receptor expressed in CHO cells assessed as induction of Ca2+ flux by fluo-8 dye based FLIPR assay; type: functional, cell-based; in short: as §3
T3 sequence (O15552 whole entry): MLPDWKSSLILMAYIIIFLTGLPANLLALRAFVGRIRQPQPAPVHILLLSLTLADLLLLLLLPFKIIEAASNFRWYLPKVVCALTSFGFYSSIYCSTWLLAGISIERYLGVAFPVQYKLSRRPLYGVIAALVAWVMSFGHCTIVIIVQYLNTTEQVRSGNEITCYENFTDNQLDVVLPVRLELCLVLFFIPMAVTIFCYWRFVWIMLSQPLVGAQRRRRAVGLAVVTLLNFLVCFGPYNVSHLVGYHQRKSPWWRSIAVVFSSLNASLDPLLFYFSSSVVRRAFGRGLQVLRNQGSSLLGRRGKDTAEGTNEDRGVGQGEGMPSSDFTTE

[9] = Intrinsic clearance in BALB/c mouse liver microsomes at 2 uM up to 40 mins by HPLC-MS analysis; type: ADME; in short: as §2
[10] = molecular target: T4, Free fatty acid receptor 4 (Homo sapiens, UniProt Q5NUL3); assay: Agonist activity at human FFA4 receptor expressed in CHO cells assessed as induction of Ca2+ flux by fluo-8 dye based FLIPR assay; type: functional, cell-based; in short: as §3
T4 sequence (Q5NUL3 whole entry): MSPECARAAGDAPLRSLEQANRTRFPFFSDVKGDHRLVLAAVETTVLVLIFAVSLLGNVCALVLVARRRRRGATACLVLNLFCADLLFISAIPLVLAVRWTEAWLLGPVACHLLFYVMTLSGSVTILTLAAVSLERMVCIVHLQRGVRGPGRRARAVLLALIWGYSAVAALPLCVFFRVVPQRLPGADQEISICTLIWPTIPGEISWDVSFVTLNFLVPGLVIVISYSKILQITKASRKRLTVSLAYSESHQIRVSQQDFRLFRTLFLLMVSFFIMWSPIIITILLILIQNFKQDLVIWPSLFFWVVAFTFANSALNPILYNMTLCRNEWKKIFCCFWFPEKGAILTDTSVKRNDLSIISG

[11] = molecular target: T1, Free fatty acid receptor 1; assay: Agonist activity at FFA1 receptor (unknown origin)
In short: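 Read-out on FLIPR as maximum fluorescence change over baseline. Dose-response testing gave EC50 from curve fitting. Efficacy is expressed as % of GW9508 reference agonist used at 5 μM.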

T1 sequence (O14842 whole entry): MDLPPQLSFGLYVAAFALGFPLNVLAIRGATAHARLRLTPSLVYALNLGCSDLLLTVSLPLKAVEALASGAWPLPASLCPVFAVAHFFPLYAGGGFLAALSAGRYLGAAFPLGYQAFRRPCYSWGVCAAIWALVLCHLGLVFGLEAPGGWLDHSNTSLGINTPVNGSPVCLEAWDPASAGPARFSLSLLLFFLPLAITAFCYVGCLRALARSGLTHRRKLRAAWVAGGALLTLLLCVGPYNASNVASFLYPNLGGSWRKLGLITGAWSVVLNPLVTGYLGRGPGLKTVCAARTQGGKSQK

Row | Structure (SMILES) | EC50 [1] [nM] | Emax [2] [%] | also measured
1 | O=C(O)CCc1ccc(OCc2ccc(CN3CCC4(CC3)CC(Cc3nc(C5CC5)no3)CCO4)cc2)cc1 (centres undefined) | 4540 | 53 | –
2 | O=C(O)CCc1ccc(OCc2ccc(CN3CCC4(CC3)CC(Cc3ccc(C(F)(F)F)cc3)CCO4)cc2)cc1 (centres undefined) | 1270 | 74 | –
3 | Cl.O=C(O)CCc1ccc(OCc2ccc(CN3CCC4(CC3)CC(Cc3ccccc3)CCO4)cc2)cc1 (centres undefined) | 55 | 93 | solubility kinetic at 2 h [3]: 151 µM; half-life at 2 µM [4]: 8.5 min; EC50 [5]: > 10000 nM; fraction unbound at 5 h, 1 µM [6]: 0.012; Papp A→B at 10 µM [7]: 12 ×10⁻⁶ cm/s; EC50 [8]: > 10000 nM; CLint at 40 min, 2 µM [9]: 196 µL/min/mg; EC50 [10]: > 10000 nM
4 | O=C(O)CCc1ccc(OCc2ccc(CN3CCC4(CC3)CC(OCc3ccc(C(F)(F)F)cc3)CCO4)cc2)cc1 (centres undefined) | > 20000 | – | –
5 | CC(C)NCC(O)COc1cccc2ccccc12 (centres undefined) [PROPRANOLOL] | – | – | Papp A→B at 10 µM [7]: 28 ×10⁻⁶ cm/s
6 | C[C@]12CC[C@H]3[C@@H](CCC4=CC(=O)CC[C@@]43C)[C@@H]1CC[C@@H]2O [TESTOSTERONE] | – | – | Papp A→B at 10 µM [7]: 13.6 ×10⁻⁶ cm/s
7 | O=C(O)CCc1ccc(OCc2ccc(CN3CCC4(CCCCO4)CC3)cc2)cc1 | > 20000 | – | –
8 | O=C(O)CCc1ccc(OCc2ccc(CN3CCC4(CC3)CC(OCc3ccccc3)CCO4)cc2)cc1 (centres undefined) | 1160 | 100 | –
9 | O=C(O)CCc1ccc(OCc2ccc(CN3CCC4(CC3)CC(OCC3CC3)CCO4)cc2)cc1 (centres undefined) | > 20000 | – | –
10 | CC#C[C@@H](CC(=O)O)c1ccc(OCc2ccc(CN3CCC4(C=Cc5ccccc54)CC3)cc2)cc1 [LY2881835] | – | – | EC50 [11]: 233 nM
11 | O=C(O)CCc1ccc(OCc2ccc(CN3CCC4(CC3)CC(Cc3ccccc3F)CCO4)cc2)cc1 (centres undefined) | 810 | 95 | –
